Data on seven compounds can be found in ChEMBL document CHEMBL2412994, “Solid phase synthesis of Smac/DIABLO-derived peptides using a 'Safety-Catch' resin: identification of potent XIAP BIR3 antagonists” (Bioorg Med Chem, 2013).

The source made the active and inactive calls. The rule behind the calls is not given here. Square brackets hold non-standard residues; d marks the D form. Peptide text beside a SMILES is read from it. Phg = N[C@H](C(=O)O)c1ccccc1; NMeA = CN[C@@H](C)C(=O)O

The subject of one assay is MDA-MB-231. Kind of assay: Cytotoxicity against human MDA-MB-231 cells assessed as cell viability after by MTT assay. The class given is functional. The method in brief: (§1)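 MTT viability assay. MDA-MB-231 cells were seeded at 1 × 10⁴ cells/well and MCF-7 cells at 2 × 10⁴ cells/well, then held 24 h at 37 °C in 5% CO₂. Medium was replaced with treatments; vehicle controls received matched DMSO. After 72 h, MTT (10 mg/ml stock) was added for 2 h in the dark. Formazan was dissolved in DMSO and read at 550 nm. Viability relative to untreated control at 100 µM.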

In another assay the test system is MCF7. Kind of assay: Cytotoxicity against human MCF7 cells assessed as cell viability after by MTT assay. The class given is functional. The method in brief:
as §1

Assay [1] addresses E3 ubiquitin-protein ligase XIAP (Homo sapiens, UniProt P98170). Kind of assay: Binding affinity to XIAP BIR3-domain (unknown origin).

Chain of E3 ubiquitin-protein ligase XIAP (P98170 whole entry): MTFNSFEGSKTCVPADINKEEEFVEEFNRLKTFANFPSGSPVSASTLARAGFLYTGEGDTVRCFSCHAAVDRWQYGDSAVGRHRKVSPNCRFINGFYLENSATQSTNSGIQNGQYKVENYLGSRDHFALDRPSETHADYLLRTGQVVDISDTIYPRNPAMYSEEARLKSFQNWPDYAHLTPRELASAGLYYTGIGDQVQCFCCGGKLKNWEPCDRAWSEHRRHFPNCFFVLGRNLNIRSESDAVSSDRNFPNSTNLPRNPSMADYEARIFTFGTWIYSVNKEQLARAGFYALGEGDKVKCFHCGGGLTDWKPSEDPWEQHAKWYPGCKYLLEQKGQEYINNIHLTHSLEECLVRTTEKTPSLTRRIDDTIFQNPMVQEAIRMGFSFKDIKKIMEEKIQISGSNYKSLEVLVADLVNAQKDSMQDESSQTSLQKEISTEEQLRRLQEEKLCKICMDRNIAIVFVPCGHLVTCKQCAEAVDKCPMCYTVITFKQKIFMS

For the compound `CN[C@@H](C)C(=O)N[C@H](C(=O)N1C[C@H](Oc2ccccc2)C[C@H]1C(=O)NC(c1ccccc1)c1ccccc1)C(C)(C)C`, the figures for the Activity with MDA-MB-231 and in the assay with MCF7 were 50.3% and 58.6%, respectively.

As for `CN[C@@H](C)C(=O)N[C@H](C(=O)N1C[C@H](Oc2ccccc2)C[C@H]1C(=O)N[C@@H]1CCCc2ccccc21)C(C)(C)C`, the Activity is recorded as 58.1% in the assay with MDA-MB-231 and 70.8% in the assay with MCF7.

Consider `CN[C@@H](C)C(=O)N[C@H](C(=O)N1C[C@H](c2ccccc2)C[C@H]1C(=O)NC(c1ccccc1)c1ccccc1)C(C)(C)C`, for which the Activity in the assay on MDA-MB-231 was 50.1%; in the assay with MCF7, 62.3%.

Take `CN[C@@H](C)C(=O)N[C@H](C(=O)N1C[C@H](c2ccccc2)C[C@H]1C(=O)N[C@@H]1CCCc2ccccc21)C(C)(C)C`: the Activity with MDA-MB-231 amounted to 54.6%; in the assay with MCF7 it was 79.4%.

As for `CC(C)[C@H](NC(=O)[C@H](C)N)C(=O)N1CCC[C@H]1C(=O)N[C@H](C(=O)N[C@@H](Cc1ccc(O)cc1)C(N)=O)c1ccccc1` (H-AVP[Phg]Y-NH2), the outcome in the assay on MDA-MB-231 and with MCF7 was inactive. Besides, in assay [1], binding was put at a Kd of 30 nM.

In the case of `CN[C@@H](C)C(=O)N[C@H](C(=O)N1CCC[C@H]1C(=O)N[C@@H](Cc1ccccc1)C(=O)N[C@@H](Cc1ccc(O)cc1)C(N)=O)C(C)C` (H-[NMeA]VPFY-NH2), the outcome in the assay with MDA-MB-231 and with MCF7 was inactive. For the same compound, binding in assay [1] was put at a Kd of 40 nM.

In the case of H-AVPFY-NH2, the result with MDA-MB-231 and in the assay with MCF7 was inactive. Moreover, the Kd – broadly, the free concentration of one partner at which half of the binding sites on the other are occupied at equilibrium, for simple one-to-one binding – in assay [1] is 60 nM.
